Measured values from ChEMBL document CHEMBL1165950, “Design and synthesis of new potent anticancer pyrazoles with high FLT3 kinase inhibitory selectivity” (Bioorg Med Chem, 2010).

Assays:
Assay type in all cases: functional
SN12C [1] = assay: Cytotoxicity against human SN12C cells assessed as cell growth at 10 uM; settings: read-out: Activity
How it was run: (§1)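 NCI-60 screen: cells grown in RPMI 1640 with 5% FBS and 2 mM L-glutamine, plated at 5000–40,000 cells/well according to doubling time, and preincubated 24 h at 37 °C, 5% CO2. The single 10 µM dose (DMSO stock) was added, then incubated 48 h. Cells were TCA-fixed and stained with 0.4% SRB, read at 515 nm, and growth % calculated against time-zero and control plates.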

SK-OV-3 = assay: Cytotoxicity against human SKOV3 cells assessed as cell growth at 0.01 uM after 48 hrs by sulforhodamine B assay; settings: SK-OV-3, 48 h, read-out: Activity
BT-549 [2] = assay: Growth inhibition of human BT549 cells after 48 hrs by sulforhodamine B assay; settings: BT-549, 48 h; for CC50: read-out: LC50 (the source's name)
How it was run: (§2)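 NCI five-dose SRB assay in RPMI 1640 with 5% FBS and 2 mM L-glutamine. Cells were preincubated 24 h, then exposed 48 h at 37 °C to five concentrations (10-fold or half-log serial dilutions from DMSO stocks). TCA fixation, SRB staining, and absorbance at 515 nm followed. IC50 was taken where [(Ti−Tz)/(C−Tz)]×100 = 50, with Tz as time-zero cell density.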

KM12 [3] = assay: Growth inhibition of human KM12 cells after 48 hrs by sulforhodamine B assay; settings: KM12, 48 h; for CC50: read-out: LC50 (the source's name)
How it was run: (§3)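 NCI 60-cell screen, five-dose mode. Cells grown in RPMI 1640 with 5% FBS and 2 mM L-glutamine and plated at 5000-40,000 cells/well according to doubling time. After 24 h preincubation, a Tz plate was TCA-fixed. Five concentrations (10-fold or 1/2 log dilutions) were applied for 48 h at 37 °C. SRB staining read at 515 nm. IC50 taken from [(Ti-Tz)/(C-Tz)]×100 = 50.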

KM12 [4] = assay: Cytotoxicity against human KM12 cells assessed as cell growth at 10 uM after 48 hrs by sulforhodamine B assay; settings: KM12, 48 h, read-out: Activity
MDA-MB-231 = assay: Cytotoxicity against human MDA-MB-231 cells assessed as cell growth at 1 uM after 48 hrs by sulforhodamine B assay; settings: MDA-MB-231, 48 h, read-out: Activity
T47D = assay: Cytotoxicity against human T47D cells assessed as cell growth at 0.01 uM after 48 hrs by sulforhodamine B assay; settings: read-out: Activity
HCT-15 = assay: Cytotoxicity against human HCT15 cells assessed as cell growth at 0.001 uM after 48 hrs by sulforhodamine B assay; settings: HCT-15, 48 h, read-out: Activity
SK-MEL-2 = assay: Cytotoxicity against human SK-MEL-2 cells assessed as cell growth at 0.01 uM after 48 hrs by sulforhodamine B assay; settings: SK-MEL-2, 48 h, read-out: Activity
HCT-116 [5] = assay: Cytotoxicity against human HCT116 cells assessed as cell growth at 0.01 uM after 48 hrs by sulforhodamine B assay; settings: HCT-116, 48 h, read-out: Activity
EKVX = assay: Cytotoxicity against human EKVX cells assessed as cell growth at 1 uM after 48 hrs by sulforhodamine B assay; settings: read-out: Activity
M14 = assay: Cytotoxicity against human M14 cells assessed as cell growth at 0.01 uM after 48 hrs by sulforhodamine B assay; settings: M14, 48 h, read-out: Activity
[6] = Cytotoxicity against human […] cells assessed as cell growth at 0.001 uM after 48 hrs by sulforhodamine B assay; settings: read-out: Activity
SN12C [7] = assay: Cytotoxicity against human SN12C cells assessed as cell growth at 0.01 uM after 48 hrs by sulforhodamine B assay; settings: read-out: Activity
MOLT-4 = assay: Growth inhibition of human MOLT4 cells after 48 hrs by sulforhodamine B assay; settings: MOLT-4, 48 h; how it was run: as §3
HOP-92 = assay: Cytotoxicity against human HOP92 cells assessed as cell growth at 10 uM after 48 hrs by sulforhodamine B assay; settings: HOP-92, 48 h, read-out: Activity
MDA-MB-435 = assay: Cytotoxicity against human MDA-MB-435 cells assessed as cell growth at 10 uM; settings: read-out: Activity; how it was run: as §1
NCI-H23 = assay: Cytotoxicity against human NCI-H23 cells assessed as cell growth at 0.01 uM after 48 hrs by sulforhodamine B assay; settings: NCI-H23, 48 h, read-out: Activity
UACC-257 = assay: Cytotoxicity against human UACC257 cells assessed as cell growth at 0.001 uM after 48 hrs by sulforhodamine B assay; settings: UACC-257, 48 h, read-out: Activity
HCT-116 [8] = assay: Cytotoxicity against human HCT116 cells assessed as cell growth at 0.001 uM after 48 hrs by sulforhodamine B assay; settings: HCT-116, 48 h, read-out: Activity
UO-31 [9] = assay: Growth inhibition of human UO31 cells after 48 hrs by sulforhodamine B assay; settings: UO-31, 48 h; for CC50: read-out: LC50 (the source's name); how it was run: as §3
BT-549 [10] = assay: Cytotoxicity against human BT549 cells assessed as cell growth at 0.01 uM after 48 hrs by sulforhodamine B assay; settings: BT-549, 48 h, read-out: Activity
How it was run: (§4)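 NCI-60 five-dose screen. Cells were grown in RPMI 1640 with 5% FBS and 2 mM L-glutamine, plated at 5000–40,000 cells/well and preincubated for 24 h. Time-zero plates were TCA-fixed. DMSO-solubilized drug was added at five concentrations (10-fold or ½-log serial dilutions) for 48 h at 37 °C, 5% CO2. Cells were TCA-fixed, stained with 0.4% SRB and read at 515 nm. Percent growth used time-zero, control and test absorbances.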

NCI-H322M = assay: Cytotoxicity against human NCI-H322M cells assessed as cell growth at 10 uM; settings: read-out: Activity; how it was run: as §1
SN12C [11] = assay: Cytotoxicity against human SN12C cells assessed as cell growth at 100 nM after 48 hrs by sulforhodamine B assay; settings: read-out: Activity
CCRF-CEM = assay: Cytotoxicity against human CCRF-CEM cells assessed as cell growth at 0.01 uM after 48 hrs by sulforhodamine B assay; settings: read-out: Activity; how it was run: as §4
UACC-62 = assay: Growth inhibition of human UACC62 cells after 48 hrs by sulforhodamine B assay; settings: UACC-62, 48 h; for CC50: read-out: LC50 (the source's name); how it was run: as §3
A498 = assay: Growth inhibition of human A498 cells after 48 hrs by sulforhodamine B assay; settings: A498, 48 h; how it was run: as §2
OVCAR-5 = assay: Growth inhibition of human OVCAR5 cells after 48 hrs by sulforhodamine B assay; settings: OVCAR-5, 48 h; for CC50: read-out: LC50 (the source's name); how it was run: as §3
SN12C [12] = assay: Cytotoxicity against human SN12C cells assessed as cell growth at 1 uM after 48 hrs by sulforhodamine B assay; settings: read-out: Activity
UO-31 [13] = assay: Cytotoxicity against human UO31 cells assessed as cell growth at 1 uM after 48 hrs by sulforhodamine B assay; settings: UO-31, 48 h, read-out: Activity

COc1cc(C)cc(-c2c(-c3ccnc(-c4ccc(C(C)=O)cc4)c3)cnn2CC#N)c1
growth at 10 µM (SN12C [1]): 66% | growth at 0.01 µM (SK-OV-3): 98% | GI50 (BT-549 [2]): 3.12 µM | TGI (BT-549 [2]): > 100 µM | CC50 (BT-549 [2]): > 100 µM | GI50 (KM12 [3]): 2.87 µM | TGI (KM12 [3]): > 100 µM | CC50 (KM12 [3]): > 100 µM | growth at 10 µM (KM12 [4]): 10% | growth at 1 µM (MDA-MB-231): 21% | growth at 0.01 µM (T47D): 92% | growth at 0.001 µM (HCT-15): 94% | growth at 0.01 µM (SK-MEL-2): 90% | growth at 0.01 µM (HCT-116 [5]): 91% | growth at 1 µM (EKVX): 37% | growth at 0.01 µM (M14): 86% | growth at 0.001 µM [6]: 95% | growth at 0.01 µM (SN12C [7]): 93% | GI50 (MOLT-4): 2.63 µM | LC50 (MOLT-4): > 100 µM | TGI (MOLT-4): > 100 µM | growth at 10 µM (HOP-92): -1% | growth at 10 µM (MDA-MB-435): 10.6% | growth at 0.01 µM (NCI-H23): 95% | growth at 0.001 µM (UACC-257): 95% | growth at 0.001 µM (HCT-116 [8]): 97% | GI50 (UO-31 [9]): 2.61 µM | TGI (UO-31 [9]): > 100 µM | CC50 (UO-31 [9]): > 100 µM | growth at 0.01 µM (BT-549 [10]): 86% | growth at 10 µM (NCI-H322M): 104% | growth at 0.1 µM (SN12C [11]): 92% | growth at 0.01 µM (CCRF-CEM): 93% | GI50 (UACC-62): 4.05 µM | TGI (UACC-62): > 100 µM | CC50 (UACC-62): > 100 µM | GI50 (A498): 2.03 µM | LC50 (A498): > 100 µM | TGI (A498): > 100 µM | GI50 (OVCAR-5): > 100 µM | TGI (OVCAR-5): > 100 µM | CC50 (OVCAR-5): > 100 µM | growth at 1 µM (SN12C [12]): 28% | growth at 1 µM (UO-31 [13]): 11%

COc1cc(C)cc(-c2c(-c3ccnc(-c4ccc(N(C)C)cc4)c3)cnn2CC#N)c1
growth at 10 µM (SN12C [1]): 29.4% | growth at 0.01 µM (SK-OV-3): 47% | GI50 (BT-549 [2]): 0.0751 µM | TGI (BT-549 [2]): 0.514 µM | CC50 (BT-549 [2]): > 100 µM | GI50 (KM12 [3]): 0.0475 µM | TGI (KM12 [3]): 0.264 µM | CC50 (KM12 [3]): > 100 µM | growth at 10 µM (KM12 [4]): -49% | growth at 1 µM (MDA-MB-231): 17% | growth at 0.01 µM (T47D): 36% | growth at 0.001 µM (HCT-15): 100% | growth at 0.01 µM (SK-MEL-2): 66% | growth at 0.01 µM (HCT-116 [5]): 44% | growth at 1 µM (EKVX): 9% | growth at 0.01 µM (M14): -19% | growth at 0.001 µM [6]: 100% | growth at 0.01 µM (SN12C [7]): 75% | GI50 (MOLT-4): 0.271 µM | LC50 (MOLT-4): > 100 µM | growth at 10 µM (HOP-92): -26% | growth at 10 µM (MDA-MB-435): -14.7% | growth at 0.01 µM (NCI-H23): 67% | growth at 0.001 µM (UACC-257): 89% | growth at 0.001 µM (HCT-116 [8]): 102% | GI50 (UO-31 [9]): 0.508 µM | TGI (UO-31 [9]): > 100 µM | CC50 (UO-31 [9]): > 100 µM | growth at 0.01 µM (BT-549 [10]): 44% | growth at 10 µM (NCI-H322M): 58.9% | growth at 0.1 µM (SN12C [11]): 28% | growth at 0.01 µM (CCRF-CEM): 73% | GI50 (UACC-62): 0.0619 µM | TGI (UACC-62): > 100 µM | CC50 (UACC-62): > 100 µM | GI50 (A498): 0.132 µM | LC50 (A498): > 100 µM | TGI (A498): > 100 µM | GI50 (OVCAR-5): > 100 µM | TGI (OVCAR-5): > 100 µM | CC50 (OVCAR-5): > 100 µM | growth at 1 µM (SN12C [12]): 18% | growth at 1 µM (UO-31 [13]): 12%
